SENP7 inh: SENP7 protease inhibitors, primary screen, biochemical, luminescence, uHTS | recombinant SENP7, Z-RLRGG-aminoluciferin luminescence, 40 min | inhibition, % at 5 µM | hit rate 1.5% among 330,000;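 active = inhibition above about 50% at the single test dose, limit read from the data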;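 also: plate controls were DMSO with enzyme for no effect and no enzyme buffer wells for full effect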
SENP8 block-1: human SENP8 protease inhibitors, primary screen, biochemical, fluorescence, Nedd8 protein substrate, uHTS; recombinant SENP8; Sentrin-specific protease 8 (Homo sapiens), Q96LD8; hit rate 0.64% among 360,000; inhibition, % at 20 µM; in the data active = inhibition mostly above about 40%, no sharp cut-off; inactive = mostly below about 27%
SENP1 inh: human SENP1 catalytic domain inhibitors, primary screen, biochemical, FRET, uHTS. Sentrin-specific protease 1 (Homo sapiens), Q9P0U3. recombinant SENP1 catalytic domain, CyPet-SUMO1-YPet FRET cleavage. inhibition, % at 10 µM. hit rate 0.21% among 360,000;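 active = inhibition at least 30% at 10 µM, raw YFP signal under a set limit, fluorescence ratio 0.5 to 1.5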;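 also: 0% = enzyme with DMSO and 100% = no enzyme wells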
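Controls: no-enzyme wells low, DMSO-plus-enzyme wells high control. Test system: human recombinant His6-tagged SENP1 catalytic domain enzyme. Reagent: SFCypet-SUMO1-SFYpet FRET protein substrate, 25 nM final. Doses: one dose per compound, 10 µM, 0.5% DMSO. Detection: FRET, CFP and YFP emission. Timing: 50 min reaction at room temperature.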
Apaf-1 inh: inhibitors of human Apaf-1 apoptosome, primary screen, biochemical, DEVD-Rh110 fluorescence, uHTS; AID 489030, 2010; Apoptotic protease-activating factor 1 (Homo sapiens), O14727; inhibition, % at 20 µM; hit rate 0.71% among 330,000; reconstituted apoptosome caspase-3 activity; active = inhibition of at least 40% at 20 µM;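 also: plate controls were DMSO wells for no effect and DEVD-CHO caspase inhibitor wells for full effect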
Target sequence (O14727 whole entry, looked up): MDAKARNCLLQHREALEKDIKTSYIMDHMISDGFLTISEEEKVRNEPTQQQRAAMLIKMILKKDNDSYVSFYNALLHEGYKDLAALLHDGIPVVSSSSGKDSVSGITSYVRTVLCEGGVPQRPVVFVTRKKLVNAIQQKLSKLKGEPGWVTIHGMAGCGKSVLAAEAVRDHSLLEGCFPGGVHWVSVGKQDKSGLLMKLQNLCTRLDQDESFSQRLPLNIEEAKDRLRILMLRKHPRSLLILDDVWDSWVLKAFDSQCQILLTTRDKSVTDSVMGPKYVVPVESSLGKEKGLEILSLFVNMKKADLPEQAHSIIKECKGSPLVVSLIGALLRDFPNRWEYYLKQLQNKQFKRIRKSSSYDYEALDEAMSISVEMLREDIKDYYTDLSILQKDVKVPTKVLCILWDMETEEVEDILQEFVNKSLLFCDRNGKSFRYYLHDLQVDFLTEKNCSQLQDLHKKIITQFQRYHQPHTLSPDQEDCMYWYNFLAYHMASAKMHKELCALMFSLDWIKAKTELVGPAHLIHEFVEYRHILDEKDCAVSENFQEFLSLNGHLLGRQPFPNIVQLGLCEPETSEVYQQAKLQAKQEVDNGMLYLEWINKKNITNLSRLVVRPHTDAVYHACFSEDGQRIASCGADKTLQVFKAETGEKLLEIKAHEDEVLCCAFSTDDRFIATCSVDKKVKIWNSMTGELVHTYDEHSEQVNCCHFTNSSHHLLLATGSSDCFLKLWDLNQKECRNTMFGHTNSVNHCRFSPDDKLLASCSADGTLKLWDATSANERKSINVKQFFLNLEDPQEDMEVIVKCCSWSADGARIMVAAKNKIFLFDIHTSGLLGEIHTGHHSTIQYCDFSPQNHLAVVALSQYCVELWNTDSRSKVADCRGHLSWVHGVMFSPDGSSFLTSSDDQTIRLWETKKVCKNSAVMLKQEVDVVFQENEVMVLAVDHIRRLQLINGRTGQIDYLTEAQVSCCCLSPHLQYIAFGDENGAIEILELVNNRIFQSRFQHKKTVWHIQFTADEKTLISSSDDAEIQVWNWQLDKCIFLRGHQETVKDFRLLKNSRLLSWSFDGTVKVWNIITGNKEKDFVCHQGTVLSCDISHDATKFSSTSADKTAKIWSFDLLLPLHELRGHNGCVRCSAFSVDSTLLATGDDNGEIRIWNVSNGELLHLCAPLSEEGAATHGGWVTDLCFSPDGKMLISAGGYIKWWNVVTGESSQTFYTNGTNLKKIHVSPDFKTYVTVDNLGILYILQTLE
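System – cell-free apoptosome with Apaf-1, procaspase-3 and caspase-9 · Buffer or medium – pH 7.5 Hepes buffer with CHAPS, BSA, DTT · Also added – cytochrome c with DEVD-Rh110 · Times – 30 min compound preincubation, 50 min activation, room temperature · Technique – Rh110 fluorescence intensity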
SENP8 block-2: SENP8 protease inhibitors, primary screen, biochemical, luminescence. inhibition, % at 10 µM. purified SENP8, Z-RLRGG-aminoluciferin cleavage. Sentrin-specific protease 8 (Homo sapiens), Q96LD8. hit rate 1.2% among 330,000; in the data active = inhibition above about 50%
SENP6 block: SENP6 protease inhibitors, primary screen, biochemical, luminescence, uHTS; Sentrin-specific protease 6 (Homo sapiens), Q9GZR1; Recombinant SENP6 catalytic domain, aminoluciferin luminescence; inhibition, % at 10 µM; hit rate 1.8% among 330,000;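 active = inhibition above about 50% at the single tested dose, limit read from the data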;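 also: plate controls were DMSO wells with enzyme for no effect and DMSO wells lacking enzyme for full effect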
* marks the source's active call; other numbers are inactive results; · = no result given. Rows were chosen to be rich in hits. Some 2.9% of all compounds tested hit in one or more screens of this group.

SMILES	SENP7 inh	SENP8 block-1	SENP1 inh	Apaf-1 inh	SENP8 block-2	SENP6 block
Cc1cc2c(cc1C)-n1nnnc1C(N1CCCNCC1)C(=O)N2 (centres undefined)	·	-11	-34	·	·	·
Cc1cc(-c2csc(NC(=O)c3ccc(=O)n(C)n3)n2)c(C)n1CC1CCCO1 (centres undefined)	-1	43*	6	10	-8	1
CN1C(C(=O)c2ccccc2)=C(N)c2ccccc2S1(=O)=O	-1	6	3	8	-13	-12
CC(/C=C(\NC(=O)c1ccccc1)C(=O)N=Nc1c(O)[nH]c2ccc(C)cc12)=C\c1ccccc1	3	51*	3	6	-1	-8
Cc1cc(NS(=O)(=O)c2ccc(Nc3nc(-c4sc(NC(=O)c5ccccc5)nc4C)cs3)cc2)no1	65*	·	·	28	43	72*
Cc1nn(-c2ccc(C(=O)O)cc2)c(N)c1-c1ccccc1	0	17	0	1	-9	12
COc1ccc([N+](=O)[O-])cc1C(=O)C(=O)c1ccccc1	-15	44*	4	3	-12	-11
CCOC(=O)[C@]12CCC=C1N(CCC1=CCCCC1)C(=O)[C@H](CC(=O)NCCCN1CCCC1=O)C2	·	23	2	·	·	·
O=C(COC(=O)c1cnccn1)NC1CCCc2ccccc21 (centres undefined)	7	-2	-5	-9	0	5
C[C@H]1CN([C@@H](C)CO)C(=O)CCCn2cc(nn2)CO[C@@H]1CN(C)S(=O)(=O)c1cccc(F)c1	·	7	1	·	·	·
O=C(O)c1cccc(COc2ccccc2Cl)c1	5	5	1	8	98*	99*
Cc1ccc(-c2nc(-c3cccnc3)no2)c(C)c1	46	30	0	18	24	-10
COc1ccc(C(CCN2CCCC(C)C2)c2c(OC)cc(OC)c3c(C)cc(=O)oc23)cc1 (centres undefined)	-2	-494	1	20	-6	-12
Cc1oc2c(c1C(=O)NCc1cccnc1)C(=O)c1ccccc1C2=O	74*	·	·	86*	49	84*
COc1ccc2cc(C[C@@H]3CC[C@@H](CO)O3)ccc2c1	3	14	5	7	·	·
O=C1C(Cl)=C(NCCCN2CCOCC2)C(=O)c2ccccc21	·	64*	4	·	·	·
CN(C)c1ccc(C(C(=O)NC2CCCCC2)N(Cc2ccco2)C(=O)c2snc(C(N)=O)c2N)cc1 (centres undefined)	3	-65	-3	14	6	0
CC(=O)Nc1ccc(S(=O)(=O)N2CCSC2c2ccccc2Cl)cc1 (centres undefined)	-9	8	2	12	-4	-7
C/C(=C\c1ccccc1)C1Nc2cccc3cccc(c23)N1	10	·	·	41*	17	31
CCc1cc2c(=O)c(-c3nc(C)cs3)coc2cc1O	77*	-16	-8	-8	38	66*
CC1(C(=O)NS(=O)(=O)c2ccc(F)cc2F)CCN1C(=O)c1ccccc1 (centres undefined)	·	26	0	·	·	·
Cc1ccc(S(=O)(=O)N2C[C@H]3[C@H]4C(=O)N(C5CCCCC5)C(=O)[C@H]4CC(=O)[C@H]3[C@@H]2c2ccccc2F)cc1	·	14	1	·	·	·
O=C1c2ccccc2C(=O)N1CCN1CCOCC1	9	6	1	-3	-4	-20
CCCc1[nH]n(-c2nc3ccccc3s2)c(=O)c1C=NCCCOC	8	20	1	-8	0	-4
N/C(=N\OC(=O)CCCc1ccccc1)c1ccccc1	2	4	1	7	7	31
SMILES	SENP7 inh	SENP8 block-1	SENP1 inh	Apaf-1 inh	SENP8 block-2	SENP6 block
O=C1c2ccccc2-c2c1nc1c([n+]2[O-])CCCC1	9	42*	1	42*	-2	-1
C[C@@H]1CN([C@H](C)CO)S(=O)(=O)c2ccc(-c3ccc(C(=O)N(C)C)cc3)cc2O[C@H]1CN(C)C(=O)Cc1ccccn1	·	11	0	·	·	·
COc1ccc(CC2(c3ccccc3)NC(=O)NC2=O)cc1 (centres undefined)	·	8	2	·	·	·
CN=c1scc(-c2ccccc2F)n1/N=C/c1ccc(O)c(O)c1O	·	43*	12	·	·	·
CC(NC(=O)c1cccc(S(=O)(=O)N2CCCCCC2)c1)c1ccccc1 (centres undefined)	-2	11	1	-4	0	7
CC(C)(C)C(=O)C(C(c1ccccc1)N1CCOCC1)N1CCOCC1 (centres undefined)	·	5	1	·	·	·
COC(=O)C1=C(C)N(Cc2ccccc2)C(=O)N[C@H]1c1cccc(C(F)(F)F)c1	-17	1	3	25	-7	-17
NC(=O)c1ccc(N=Nc2c(O)c3ccccc3[nH]c2=O)cc1	-3	·	·	9	-8	-9
O=C1C(C=NCc2ccco2)=C(O)c2ccccc21	7	17	5	5	-4	-54
COc1cc(CCNC2=CC(=O)c3ncccc3C2=O)ccc1O	·	97*	-1	·	·	·
Cc1c(Cl)cccc1NS(=O)(=O)c1ccc(-c2ccc(=O)[nH]n2)o1	-11	-12	2	-2	5	3
CSc1nc2ccc(NC(=O)c3ccc(=O)[nH]c3)cc2s1	6	-4	-1	5	-8	6
CCc1ccc2nc(N(CCCN(C)C)C(=O)c3ccc(S(=O)(=O)N(C)C4CCCCC4)cc3)sc2c1	-6	13	0	54*	-5	2
Fc1ccc(N2CCN(C3=Nc4cccc5cccc3c45)CC2)cc1	0	17	90*	8	-4	5
NC(=O)c1ccccc1N/C=C/C(=O)c1ccc(F)cc1	91*	-490	-69	6	81*	97*
Cc1cccc2c(N=Nc3ccc(S(=O)(=O)Nc4cccc(Cl)c4)cc3[N+](=O)[O-])c(O)[nH]c12	0	47*	4	11	-11	-5
COc1cc(C2C(C#N)=C(N)OC3=C2C(=O)CC(C)(C)C3)ccc1OC(=O)N1CCOCC1 (centres undefined)	6	8	0	-1	-2	-27
CCC(=O)NC(c1cccs1)c1cc([N+](=O)[O-])c2cccnc2c1O (centres undefined)	10	66*	0	30	7	3
Oc1ccccc1N=Cc1ccc[nH]1	12	41*	6	13	8	14
O=C(Nc1c(Cl)cccc1Cl)c1cc(-c2ccco2)on1	-2	-2	0	12	5	-24
CCOC(=O)C1(CCCc2ccccc2)CCN(C(=O)CCOC)CC1	-6	6	1	6	-9	87*
COc1cccc(-c2nc(-c3ccc(Br)o3)no2)c1	84*	10	0	18	72*	85*
CCCC(=O)NC(c1cccs1)c1cc([N+](=O)[O-])c2cccnc2c1O (centres undefined)	·	52*	-4	·	·	·
CN(C)c1ccc(C=c2c3cc([N+](=O)[O-])ccc3n3c2cc(-c2ccccc2)[n+]3C)cc1	·	51*	9	·	·	·

Bioassay records (PubChem BioAssay)
